Measured values published in ChEMBL document CHEMBL3861962 (Eur J Med Chem, 2016).
Values belong to the molecule of their own block, whether it stands above or below them. Where a SMILES comes first, the peptide text is derived from it. [ ]: non-standard residue; d: D form.

Key:
Endothelin-1 receptor = molecular target: T1, Endothelin-1 receptor (Homo sapiens, UniProt P25101); experiment: Antagonist activity at ETA receptor in human SKNMC cells assessed as inhibition of endothelin-1-mediated Ca2+ mobilization by fura-2/AM dye-based spectrofluorimetric method
T1 sequence (P25101 whole entry): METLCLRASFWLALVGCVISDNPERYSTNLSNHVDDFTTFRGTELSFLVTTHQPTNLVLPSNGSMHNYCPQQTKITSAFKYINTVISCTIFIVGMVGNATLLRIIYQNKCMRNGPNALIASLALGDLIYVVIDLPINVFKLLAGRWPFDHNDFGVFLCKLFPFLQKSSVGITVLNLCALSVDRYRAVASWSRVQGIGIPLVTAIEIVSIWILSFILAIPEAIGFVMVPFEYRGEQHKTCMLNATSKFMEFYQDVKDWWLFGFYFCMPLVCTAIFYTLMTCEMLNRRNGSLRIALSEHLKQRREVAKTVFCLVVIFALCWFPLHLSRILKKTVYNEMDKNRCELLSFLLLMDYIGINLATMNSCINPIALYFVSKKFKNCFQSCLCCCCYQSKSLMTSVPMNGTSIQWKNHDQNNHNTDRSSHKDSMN

Cytochrome P450 3A4 [1] = molecular target: T2, Cytochrome P450 3A4 (Homo sapiens, UniProt P08684); experiment: Drug level assessed as human recombinant CYP3A4-mediated compound formation treated with 4-(tert-Butyl)-N-(6-ethoxy-5-(2-methoxyphenoxy)-[2,2'-bipyrimidin]-4-yl)benzenesulfonamide at 5 uM in presence of NADPH after 30 mins by LC-MS/MS analysis; assay type: ADME; conditions: recombinant enzyme, 0.5 h
T2 sequence (P08684 whole entry): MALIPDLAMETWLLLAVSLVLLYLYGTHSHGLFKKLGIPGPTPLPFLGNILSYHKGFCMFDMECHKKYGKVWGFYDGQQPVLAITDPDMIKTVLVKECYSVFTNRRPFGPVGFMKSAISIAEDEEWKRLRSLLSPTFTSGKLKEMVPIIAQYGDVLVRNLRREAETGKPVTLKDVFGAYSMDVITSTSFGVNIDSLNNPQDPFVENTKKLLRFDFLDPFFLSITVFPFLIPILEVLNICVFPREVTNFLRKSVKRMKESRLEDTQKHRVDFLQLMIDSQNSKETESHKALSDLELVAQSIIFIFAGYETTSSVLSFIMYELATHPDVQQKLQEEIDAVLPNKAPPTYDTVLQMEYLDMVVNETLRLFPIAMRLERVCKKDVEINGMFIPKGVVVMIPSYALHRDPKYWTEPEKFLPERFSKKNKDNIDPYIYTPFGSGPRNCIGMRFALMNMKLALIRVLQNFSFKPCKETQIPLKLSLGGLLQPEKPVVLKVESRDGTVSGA
Outline: (§1)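 Substrate at 5 μM final in 100 mM potassium phosphate, pH 7.4, incubated with human liver microsomes or baculovirus-expressed recombinant CYP3A4, 2D6 or 2C9. Reaction started with 1 mM NADPH and run 0, 15 and 30 min at 37 °C. Stopped with ice-cold acetonitrile containing labetalol internal standard, then centrifuged. Supernatant analysed by LC-MS/MS on a C18 column at 40 °C. Blank was enzyme without substrate.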

[2] = Drug level in human liver microsomes treated with 4-(tert-Butyl)-N-(6-ethoxy-5-(2-methoxyphenoxy)-[2,2'-bipyrimidin]-4-yl)benzenesulfonamide at 5 uM in presence of NADPH after 30 mins by LC-MS/MS analysis; assay type: ADME; conditions: 0.5 h; outline: as §1
Cytochrome P450 2C9 [3] = molecular target: T3, Cytochrome P450 2C9 (Homo sapiens, UniProt P11712); experiment: Drug level assessed as human recombinant CYP2C9-mediated compound formation treated with 4-(tert-Butyl)-N-(6-ethoxy-5-(2-methoxyphenoxy)-[2,2'-bipyrimidin]-4-yl)benzenesulfonamide at 5 uM in presence of NADPH after 30 mins by LC-MS/MS analysis; assay type: ADME; conditions: recombinant enzyme, 0.5 h; outline: as §1
T3 sequence (P11712 whole entry): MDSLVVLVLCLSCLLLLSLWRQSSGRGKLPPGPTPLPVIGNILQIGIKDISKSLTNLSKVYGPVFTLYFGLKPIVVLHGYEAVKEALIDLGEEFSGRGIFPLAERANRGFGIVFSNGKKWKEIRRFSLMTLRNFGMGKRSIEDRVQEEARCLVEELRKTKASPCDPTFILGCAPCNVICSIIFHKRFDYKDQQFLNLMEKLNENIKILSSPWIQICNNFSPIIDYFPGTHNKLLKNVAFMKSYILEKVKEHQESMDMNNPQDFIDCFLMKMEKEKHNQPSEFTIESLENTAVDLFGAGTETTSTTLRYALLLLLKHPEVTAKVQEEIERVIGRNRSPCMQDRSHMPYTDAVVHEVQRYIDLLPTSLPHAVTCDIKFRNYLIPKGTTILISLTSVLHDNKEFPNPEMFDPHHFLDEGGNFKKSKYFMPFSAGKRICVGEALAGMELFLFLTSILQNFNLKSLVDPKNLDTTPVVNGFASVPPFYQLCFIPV

[4] = Retention time of the compound; assay type: physicochemical
[5] = molecular target: T4, Endothelin receptor type B (Homo sapiens) (UniProt P24530); experiment: (§2) Antagonist activity at ETB receptor in human BSMC assessed as inhibition of endothelin-1 or 3-mediated Ca2+ mobilization preincubated for 5 mins followed by endothelin-1 or 3 addition by fura-2/AM dye-based spectrofluorimetric method; assay type: functional
T4 sequence (whole entry): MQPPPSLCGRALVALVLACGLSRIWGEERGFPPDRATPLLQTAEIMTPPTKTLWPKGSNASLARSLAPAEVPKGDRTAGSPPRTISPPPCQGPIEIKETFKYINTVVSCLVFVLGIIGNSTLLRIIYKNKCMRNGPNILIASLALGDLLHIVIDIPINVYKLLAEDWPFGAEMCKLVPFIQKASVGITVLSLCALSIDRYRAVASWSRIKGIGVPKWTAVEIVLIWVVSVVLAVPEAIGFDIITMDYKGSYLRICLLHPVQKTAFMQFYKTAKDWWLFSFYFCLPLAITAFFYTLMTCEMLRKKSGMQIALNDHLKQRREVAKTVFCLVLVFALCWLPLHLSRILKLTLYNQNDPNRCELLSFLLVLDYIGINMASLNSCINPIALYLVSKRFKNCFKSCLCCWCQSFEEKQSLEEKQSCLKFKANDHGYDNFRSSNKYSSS

[6] = molecular target: T5, Endothelin receptor type B (Homo sapiens, UniProt P24530); experiment: as §2; assay type: functional
T5 sequence (P24530 whole entry): T4 sequence (whole entry)

Cytochrome P450 3A4 [7] = molecular target: T2, Cytochrome P450 3A4; experiment: Drug level assessed as human recombinant CYP3A4-mediated compound formation treated with bosentan at 5 uM in presence of NADPH after 30 mins by LC-MS/MS analysis; assay type: ADME; conditions: recombinant enzyme, 0.5 h; outline: as §1
[8] = Drug level in human liver microsomes treated with bosentan at 5 uM in presence of NADPH after 30 mins by LC-MS/MS analysis; assay type: ADME; conditions: 0.5 h; outline: as §1
Cytochrome P450 2C9 [9] = molecular target: T3, Cytochrome P450 2C9; experiment: Drug level assessed as human recombinant CYP2C9-mediated compound formation treated with bosentan at 5 uM in presence of NADPH after 30 mins by LC-MS/MS analysis; assay type: ADME; conditions: recombinant enzyme, 0.5 h; outline: as §1
[10] = Metabolic stability in human liver microsomes assessed as parent compound remaining at 5 uM in presence of NADPH after 30 mins by LC-MS/MS analysis; assay type: ADME; conditions: read-out: Stability
Outline: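 Pooled human liver microsomes in 100 mM potassium phosphate, pH 7.4, with test compound at 5 μM final. Reaction started with 1 mM NADPH (final) and run at 37 °C in a shaking water bath for 0, 15 and 30 min. Stopped with an equal volume of ice-cold acetonitrile containing 0.6 μM labetalol as internal standard. Protein was spun out and the supernatant analysed by LC-MS/MS. Blank had no compound.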

Cytochrome P450 3A4 [11] = molecular target: T2, Cytochrome P450 3A4; experiment: Drug metabolism assessed as human recombinant CYP3A4-mediated metabolite formation by measuring parent compound remaining at 5 uM in presence of NADPH after 30 mins by LC-MS/MS analysis; assay type: ADME; conditions: recombinant enzyme, 0.5 h; outline: as §1
Cytochrome P450 2C9 [12] = molecular target: T3, Cytochrome P450 2C9; experiment: Drug metabolism assessed as human recombinant CYP2C9-mediated metabolite formation by measuring parent compound remaining at 5 uM in presence of NADPH after 30 mins by LC-MS/MS analysis; assay type: ADME; conditions: recombinant enzyme, 0.5 h; outline: as §1
[13] = Drug metabolism in human liver microsomes assessed as formation of 4-(1-hydroxy-2-methylpropan-2-yl)-N-(6-(2-hydroxyethoxy)-5-(2-methoxyphenoxy)-2,2'-bipyrimidin-4-yl)benzenesulfonamide at 5 uM in presence of NADPH after 30 mins by LC-MS/MS analysis; assay type: ADME; conditions: 0.5 h; outline: as §1
[14] = Drug metabolism in human liver microsomes assessed as formation of 4-tert-butyl-N-(6-(2-hydroxyethoxy)-5-(2-hydroxyphenoxy)-2,2'-bipyrimidin-4-yl)benzenesulfonamide at 5 uM in presence of NADPH after 30 mins by LC-MS/MS analysis; assay type: ADME; conditions: 0.5 h; outline: as §1
[15] = Drug metabolism in human liver microsomes assessed as formation of 4-(1-hydroxy-2-methylpropan-2-yl)-N-(6-(2-hydroxyethoxy)-5-(2-hydroxyphenoxy)-2,2'-bipyrimidin-4-yl)benzenesulfonamide at 5 uM in presence of NADPH after 30 mins by LC-MS/MS analysis; assay type: ADME; conditions: 0.5 h; outline: as §1
Cytochrome P450 3A4 [16] = molecular target: T2, Cytochrome P450 3A4; experiment: Drug metabolism assessed as human recombinant CYP3A4-mediated formation of 4-(1-hydroxy-2-methylpropan-2-yl)-N-(6-(2-hydroxyethoxy)-5-(2-methoxyphenoxy)-2,2'-bipyrimidin-4-yl)benzenesulfonamide at 5 uM in presence of NADPH after 30 mins by LC-MS/MS analysis; assay type: ADME; conditions: recombinant enzyme, 0.5 h; outline: as §1
Cytochrome P450 3A4 [17] = molecular target: T2, Cytochrome P450 3A4; experiment: Drug metabolism assessed as human recombinant CYP3A4-mediated formation of 4-tert-butyl-N-(6-(2-hydroxyethoxy)-5-(2-hydroxyphenoxy)-2,2'-bipyrimidin-4-yl)benzenesulfonamide at 5 uM in presence of NADPH after 30 mins by LC-MS/MS analysis; assay type: ADME; conditions: recombinant enzyme, 0.5 h; outline: as §1
Cytochrome P450 3A4 [18] = molecular target: T2, Cytochrome P450 3A4; experiment: Drug metabolism assessed as human recombinant CYP3A4-mediated formation of 4-(1-hydroxy-2-methylpropan-2-yl)-N-(6-(2-hydroxyethoxy)-5-(2-hydroxyphenoxy)-2,2'-bipyrimidin-4-yl)benzenesulfonamide at 5 uM in presence of NADPH after 30 mins by LC-MS/MS analysis; assay type: ADME; conditions: recombinant enzyme, 0.5 h; outline: as §1
Cytochrome P450 2C9 [19] = molecular target: T3, Cytochrome P450 2C9; experiment: Drug metabolism assessed as human recombinant CYP2C9-mediated formation of 4-(1-hydroxy-2-methylpropan-2-yl)-N-(6-(2-hydroxyethoxy)-5-(2-methoxyphenoxy)-2,2'-bipyrimidin-4-yl)benzenesulfonamide at 5 uM in presence of NADPH after 30 mins by LC-MS/MS analysis; assay type: ADME; conditions: recombinant enzyme, 0.5 h; outline: as §1
Cytochrome P450 2D6 = Cytochrome P450 2D6 (Homo sapiens, UniProt P10635); experiment: Drug metabolism assessed as human recombinant CYP2D6-mediated metabolite formation by measuring parent compound remaining at 5 uM in presence of NADPH after 30 mins by LC-MS/MS analysis; assay type: ADME; conditions: recombinant enzyme, 0.5 h; outline: as §1
Chain of Cytochrome P450 2D6 (P10635 whole entry): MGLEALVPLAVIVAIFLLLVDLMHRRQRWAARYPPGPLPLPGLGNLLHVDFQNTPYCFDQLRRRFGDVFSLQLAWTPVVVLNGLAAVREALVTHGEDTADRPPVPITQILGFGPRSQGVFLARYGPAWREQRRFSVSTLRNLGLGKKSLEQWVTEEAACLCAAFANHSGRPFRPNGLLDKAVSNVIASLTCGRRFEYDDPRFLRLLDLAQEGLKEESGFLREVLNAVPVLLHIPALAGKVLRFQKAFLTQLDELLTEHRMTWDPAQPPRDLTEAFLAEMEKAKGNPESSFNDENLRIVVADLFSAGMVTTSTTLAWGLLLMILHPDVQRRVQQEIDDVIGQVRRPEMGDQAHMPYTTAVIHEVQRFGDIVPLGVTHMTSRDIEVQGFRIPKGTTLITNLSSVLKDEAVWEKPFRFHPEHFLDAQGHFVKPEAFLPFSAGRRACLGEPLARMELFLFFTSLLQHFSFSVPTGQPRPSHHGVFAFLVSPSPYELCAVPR

[20] = Cytotoxicity against CHOK1 cells assessed as decrease in cell viability after 24 hrs by MTT assay; assay type: toxicity, cell-based, Cricetulus griseus; conditions: Chinese hamster, CHO-K1 cells
Outline: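 CHO-k1 cells grown in phenol-red-free DMEM/F-12 with 10% FBS, seeded at 20,000 cells/well and allowed to attach overnight. Exposure was 24 h to 0.1–200 μM, with DMSO as vehicle control. MTT at 1 mg/mL for 3 h at 37 °C, formazan dissolved in DMSO, absorbance read at 570 nm. Data given as % OD of vehicle control; IC50 taken from dose–response curve fits.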

- IC50 (Endothelin-1 receptor): 0.62 nM
SMILES: CC(C)C[C@@H]1NC(=O)[C@@H](C(C)C)NC(=O)[C@@H]2CCCN2C(=O)[C@@H](CC(=O)O)NC(=O)[C@@H](Cc2c[nH]c3ccccc23)NC1=O [BQ-123] (cyclo(L[dW][dD]P[dV]))

- Drug metabolism (Cytochrome P450 3A4 [1]): Metabolite_Detected
- Drug metabolism [2]: Metabolite_Detected
- Drug metabolism (Cytochrome P450 2C9 [3]): Metabolite_Detected
- Retention_time [4]: 4.99 min
SMILES: CCOc1nc(-c2ncccn2)nc(NS(=O)(=O)c2ccc(C(C)(C)CO)cc2)c1Oc1ccccc1OC

- Kb [5]: 0.5 nM
- IC50 [6]: 0.41 nM
SMILES: CCCC[C@@H](NC(=O)[C@@H](Cc1cn(C(=O)OC)c2ccccc12)NC(=O)[C@H](CC(C)(C)C)NC(=O)N1[C@H](C)CCC[C@@H]1C)C(=O)O

- Drug metabolism (Cytochrome P450 3A4 [7]): Metabolite_Detected
- Drug metabolism [8]: Metabolite_Detected
- Drug metabolism (Cytochrome P450 2C9 [9]): Metabolite_Detected
- Retention_time [4]: 3.79 min
SMILES: COc1ccccc1Oc1c(NS(=O)(=O)c2ccc(C(C)(C)CO)cc2)nc(-c2ncccn2)nc1OCCO

- remaining at 0.5 h, 5 µM [10]: 91.6%
- Stability (Cytochrome P450 3A4 [11]): 20.9%
- Stability (Cytochrome P450 2C9 [12]): 75.8%
- Drug metabolism [13]: Metabolite_Detected
- Drug metabolism [14]: Metabolite_Detected
- Drug metabolism [15]: Metabolite_Detected
- Drug metabolism (Cytochrome P450 3A4 [16]): Metabolite_Detected
- Drug metabolism (Cytochrome P450 3A4 [17]): Metabolite_Detected
- Drug metabolism (Cytochrome P450 3A4 [18]): Metabolite_Detected
- Drug metabolism (Cytochrome P450 2C9 [19]): Metabolite_Detected
- Retention_time [4]: 5.1 min
- Stability (Cytochrome P450 2D6): > 99%
SMILES: COc1ccccc1Oc1c(NS(=O)(=O)c2ccc(C(C)(C)C)cc2)nc(-c2ncccn2)nc1OCCO [BOSENTAN]
- IC50 at 24 h [20]: 196000 nM
